Reference: ChEMBL document CHEMBL2424622, “Development of amino-pyrimidine inhibitors of c-Jun N-terminal kinase (JNK): kinase profiling guided optimization of a 1,2,3-benzotriazole lead” (Bioorg Med Chem Lett, 2013)

Tests used:
[1] = molecular target: Serine/threonine-protein kinase PAK 3 (Homo sapiens) (UniProt O75914); test: Competitive binding affinity to PAK3 (unknown origin) at 10 uM in presence of ATP relative to control
Outline: (§1)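 In vitro ATP-site competition binding assay across a diverse panel of 128 kinases, with compound tested at a single concentration. Kinase selectivity scores (S15) were calculated from the panel profiles.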

[2] = molecular target: Fibroblast growth factor receptor 3 (Homo sapiens) (UniProt P22607); test: Competitive binding affinity to FGFR3 (unknown origin) at 10 uM in presence of ATP relative to control
Outline: (§2)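 In vitro ATP-site competition binding assay, part of profiling against a diverse panel of 128 kinases. Each compound was tested at a single concentration of 10 µM. Kinome selectivity was summarized as S15 selectivity scores.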

[3] = molecular target: c-Jun N-terminal kinase, JNK (Homo sapiens, UniProt P45983+P53779+P45984); test: Inhibition of JNK in human SW1353 cells assessed as inhibition of TNFalpha-induced c-Jun phosphorylation incubated for 30 mins prior to TNFalpha induction measured after 20 mins; assay type: cell-based
Outline: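 SW1353 cells were stimulated with TNFa, and the read-out was inhibition of phosphorylation of the downstream substrate c-Jun. Values are the mean of at least three experiments.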

[4] = molecular target: T1, Tyrosine-protein kinase ITK/TSK (Homo sapiens) (UniProt Q08881); test: Competitive binding affinity to ITK (unknown origin) at 10 uM in presence of ATP relative to control; outline: as §2
T1 sequence (whole entry): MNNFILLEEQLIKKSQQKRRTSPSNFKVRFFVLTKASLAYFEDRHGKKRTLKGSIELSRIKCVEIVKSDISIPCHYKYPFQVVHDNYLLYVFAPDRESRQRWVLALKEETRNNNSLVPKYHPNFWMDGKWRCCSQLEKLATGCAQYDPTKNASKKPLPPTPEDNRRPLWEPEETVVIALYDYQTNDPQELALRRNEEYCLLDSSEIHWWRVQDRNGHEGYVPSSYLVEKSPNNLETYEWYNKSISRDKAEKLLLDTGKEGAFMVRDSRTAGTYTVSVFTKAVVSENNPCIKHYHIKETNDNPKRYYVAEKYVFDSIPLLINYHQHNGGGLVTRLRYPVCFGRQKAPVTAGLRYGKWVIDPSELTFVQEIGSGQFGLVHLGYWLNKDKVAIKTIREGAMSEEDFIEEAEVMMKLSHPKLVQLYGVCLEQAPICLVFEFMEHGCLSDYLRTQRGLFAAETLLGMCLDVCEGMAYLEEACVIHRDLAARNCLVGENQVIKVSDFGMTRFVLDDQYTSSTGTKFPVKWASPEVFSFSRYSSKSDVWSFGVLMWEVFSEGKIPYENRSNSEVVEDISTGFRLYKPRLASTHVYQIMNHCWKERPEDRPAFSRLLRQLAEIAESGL

[5] = molecular target: Casein kinase I isoform gamma-1 (Homo sapiens) (UniProt Q9HCP0); test: Competitive binding affinity to CSNK1G1 (unknown origin) at 10 uM in presence of ATP relative to control
[6] = molecular target: Ephrin type-A receptor 4 (Homo sapiens) (UniProt P54764); test: Competitive binding affinity to EPHA4 (unknown origin) at 10 uM in presence of ATP relative to control; outline: as §2
[7] = molecular target: Receptor tyrosine-protein kinase erbB-4 (Homo sapiens) (UniProt Q15303); test: Competitive binding affinity to ERBB4 (unknown origin) at 10 uM in presence of ATP relative to control; outline: as §2
[8] = molecular target: Serine/threonine-protein kinase Nek6 (Homo sapiens) (UniProt Q9HC98); test: Competitive binding affinity to NEK6 (unknown origin) at 10 uM in presence of ATP relative to control; outline: as §1
[9] = molecular target: Calcium/calmodulin-dependent protein kinase type II subunit gamma (Homo sapiens) (UniProt Q13555); test: Competitive binding affinity to CAMK2G (unknown origin) at 10 uM in presence of ATP relative to control
[10] = molecular target: Vascular endothelial growth factor receptor 2 (Homo sapiens) (UniProt P35968); test: Competitive binding affinity to VEGFR2 (unknown origin) at 10 uM in presence of ATP relative to control; outline: as §1
[11] = molecular target: T2, Aurora kinase A (Homo sapiens) (UniProt O14965); test: Competitive binding affinity to AURKA (unknown origin) at 10 uM in presence of ATP relative to control
T2 sequence (whole entry): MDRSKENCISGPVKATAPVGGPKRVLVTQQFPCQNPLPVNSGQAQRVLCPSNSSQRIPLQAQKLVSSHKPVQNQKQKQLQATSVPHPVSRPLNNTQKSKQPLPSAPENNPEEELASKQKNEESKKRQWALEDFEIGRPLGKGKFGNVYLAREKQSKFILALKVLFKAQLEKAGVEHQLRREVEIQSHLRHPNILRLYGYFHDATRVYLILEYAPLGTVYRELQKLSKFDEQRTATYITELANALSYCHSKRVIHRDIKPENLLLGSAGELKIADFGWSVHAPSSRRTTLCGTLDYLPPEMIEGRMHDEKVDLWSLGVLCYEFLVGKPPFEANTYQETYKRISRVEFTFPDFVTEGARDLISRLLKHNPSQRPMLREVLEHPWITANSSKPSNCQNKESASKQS

[12] = molecular target: BMP-2-inducible protein kinase (Homo sapiens) (UniProt Q9NSY1); test: Competitive binding affinity to BIKE (unknown origin) at 10 uM in presence of ATP relative to control
[13] = molecular target: Serine/threonine-protein kinase MARK2 (Homo sapiens) (UniProt Q7KZI7); test: Competitive binding affinity to MARK2 (unknown origin) at 10 uM in presence of ATP relative to control; outline: as §1
[14] = molecular target: Tyrosine-protein kinase ABL1 (Homo sapiens) (UniProt P00519); test: Competitive binding affinity to ABL1 (unknown origin) at 10 uM in presence of ATP relative to control
[15] = molecular target: Tyrosine-protein kinase Lyn (Homo sapiens) (UniProt P07948); test: Competitive binding affinity to LYN (unknown origin) at 10 uM in presence of ATP relative to control; outline: as §2
[16] = molecular target: T3, Phosphorylase b kinase gamma catalytic chain, liver/testis isoform (Homo sapiens) (UniProt P15735); test: Competitive binding affinity to PHKG2 (unknown origin) at 10 uM in presence of ATP relative to control; outline: as §1
T3 sequence (whole entry): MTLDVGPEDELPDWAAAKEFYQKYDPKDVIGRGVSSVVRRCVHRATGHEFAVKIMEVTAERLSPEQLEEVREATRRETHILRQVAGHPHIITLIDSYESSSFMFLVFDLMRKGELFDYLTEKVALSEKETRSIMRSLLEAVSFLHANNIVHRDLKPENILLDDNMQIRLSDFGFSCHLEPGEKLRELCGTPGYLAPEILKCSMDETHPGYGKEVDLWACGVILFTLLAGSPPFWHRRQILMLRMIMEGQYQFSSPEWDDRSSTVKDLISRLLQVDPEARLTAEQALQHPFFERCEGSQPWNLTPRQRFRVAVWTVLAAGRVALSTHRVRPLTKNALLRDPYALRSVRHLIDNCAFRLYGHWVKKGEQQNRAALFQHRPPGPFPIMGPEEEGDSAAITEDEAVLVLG

Sequence of Tyrosine-protein kinase Lyn (Homo sapiens) (P07948 2-512 limits assumed): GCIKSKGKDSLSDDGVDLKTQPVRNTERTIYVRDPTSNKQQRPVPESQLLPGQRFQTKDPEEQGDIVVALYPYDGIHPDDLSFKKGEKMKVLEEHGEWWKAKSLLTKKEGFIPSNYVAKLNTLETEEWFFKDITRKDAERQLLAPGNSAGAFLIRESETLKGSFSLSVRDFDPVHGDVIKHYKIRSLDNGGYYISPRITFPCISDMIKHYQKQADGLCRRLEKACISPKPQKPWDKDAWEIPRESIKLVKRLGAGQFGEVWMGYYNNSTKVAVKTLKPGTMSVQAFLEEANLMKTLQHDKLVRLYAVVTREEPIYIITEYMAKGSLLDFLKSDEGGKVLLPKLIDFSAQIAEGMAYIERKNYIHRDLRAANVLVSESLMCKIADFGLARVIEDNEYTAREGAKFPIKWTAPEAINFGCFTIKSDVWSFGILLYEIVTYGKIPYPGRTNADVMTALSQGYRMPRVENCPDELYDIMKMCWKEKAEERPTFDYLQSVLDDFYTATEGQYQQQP
Sequence of Casein kinase I isoform gamma-1 (Homo sapiens) (Q9HCP0 whole entry, looked up, canonical isoform): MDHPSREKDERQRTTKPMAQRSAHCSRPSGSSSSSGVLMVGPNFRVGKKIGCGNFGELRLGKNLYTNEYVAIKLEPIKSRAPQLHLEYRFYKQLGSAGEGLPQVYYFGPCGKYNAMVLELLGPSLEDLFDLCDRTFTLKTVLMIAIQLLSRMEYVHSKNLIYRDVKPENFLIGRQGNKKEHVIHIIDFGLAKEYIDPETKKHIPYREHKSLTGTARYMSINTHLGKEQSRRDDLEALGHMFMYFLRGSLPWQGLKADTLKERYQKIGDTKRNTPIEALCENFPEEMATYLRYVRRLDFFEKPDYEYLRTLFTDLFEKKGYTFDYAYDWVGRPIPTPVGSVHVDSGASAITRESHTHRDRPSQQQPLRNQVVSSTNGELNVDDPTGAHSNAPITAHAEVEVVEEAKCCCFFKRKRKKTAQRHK
Sequence of BMP-2-inducible protein kinase (Homo sapiens) (Q9NSY1 whole entry, looked up): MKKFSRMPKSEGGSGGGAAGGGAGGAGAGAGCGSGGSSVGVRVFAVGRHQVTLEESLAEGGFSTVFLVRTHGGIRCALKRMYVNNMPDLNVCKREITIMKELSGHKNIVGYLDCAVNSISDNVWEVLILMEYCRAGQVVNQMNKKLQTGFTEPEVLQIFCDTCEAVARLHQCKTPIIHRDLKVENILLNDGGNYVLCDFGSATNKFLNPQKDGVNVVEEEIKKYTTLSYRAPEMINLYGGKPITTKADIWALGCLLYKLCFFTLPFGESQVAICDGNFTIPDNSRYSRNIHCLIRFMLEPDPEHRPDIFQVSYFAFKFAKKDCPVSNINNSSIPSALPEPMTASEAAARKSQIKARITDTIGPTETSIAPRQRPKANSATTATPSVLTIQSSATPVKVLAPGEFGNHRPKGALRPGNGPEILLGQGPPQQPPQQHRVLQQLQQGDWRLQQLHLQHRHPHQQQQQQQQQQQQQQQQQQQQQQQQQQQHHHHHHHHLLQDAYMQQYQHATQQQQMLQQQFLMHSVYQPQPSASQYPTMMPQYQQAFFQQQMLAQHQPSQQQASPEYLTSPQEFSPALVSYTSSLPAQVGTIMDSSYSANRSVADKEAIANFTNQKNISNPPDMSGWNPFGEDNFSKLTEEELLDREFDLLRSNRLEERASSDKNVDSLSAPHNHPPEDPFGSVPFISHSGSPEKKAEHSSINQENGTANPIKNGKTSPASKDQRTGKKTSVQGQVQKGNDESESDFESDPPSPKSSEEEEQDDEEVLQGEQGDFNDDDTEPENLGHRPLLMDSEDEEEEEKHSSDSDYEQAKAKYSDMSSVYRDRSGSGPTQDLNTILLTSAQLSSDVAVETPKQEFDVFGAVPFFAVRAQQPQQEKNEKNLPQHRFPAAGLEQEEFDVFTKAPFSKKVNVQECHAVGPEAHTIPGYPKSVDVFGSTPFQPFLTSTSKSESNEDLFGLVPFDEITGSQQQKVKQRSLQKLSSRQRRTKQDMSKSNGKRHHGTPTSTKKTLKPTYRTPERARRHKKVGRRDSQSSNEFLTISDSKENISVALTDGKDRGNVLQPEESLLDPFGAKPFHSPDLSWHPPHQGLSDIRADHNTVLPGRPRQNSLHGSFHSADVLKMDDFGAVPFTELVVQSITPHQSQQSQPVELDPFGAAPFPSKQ
Sequence of Serine/threonine-protein kinase MARK2 (Homo sapiens) (Q7KZI7 whole entry): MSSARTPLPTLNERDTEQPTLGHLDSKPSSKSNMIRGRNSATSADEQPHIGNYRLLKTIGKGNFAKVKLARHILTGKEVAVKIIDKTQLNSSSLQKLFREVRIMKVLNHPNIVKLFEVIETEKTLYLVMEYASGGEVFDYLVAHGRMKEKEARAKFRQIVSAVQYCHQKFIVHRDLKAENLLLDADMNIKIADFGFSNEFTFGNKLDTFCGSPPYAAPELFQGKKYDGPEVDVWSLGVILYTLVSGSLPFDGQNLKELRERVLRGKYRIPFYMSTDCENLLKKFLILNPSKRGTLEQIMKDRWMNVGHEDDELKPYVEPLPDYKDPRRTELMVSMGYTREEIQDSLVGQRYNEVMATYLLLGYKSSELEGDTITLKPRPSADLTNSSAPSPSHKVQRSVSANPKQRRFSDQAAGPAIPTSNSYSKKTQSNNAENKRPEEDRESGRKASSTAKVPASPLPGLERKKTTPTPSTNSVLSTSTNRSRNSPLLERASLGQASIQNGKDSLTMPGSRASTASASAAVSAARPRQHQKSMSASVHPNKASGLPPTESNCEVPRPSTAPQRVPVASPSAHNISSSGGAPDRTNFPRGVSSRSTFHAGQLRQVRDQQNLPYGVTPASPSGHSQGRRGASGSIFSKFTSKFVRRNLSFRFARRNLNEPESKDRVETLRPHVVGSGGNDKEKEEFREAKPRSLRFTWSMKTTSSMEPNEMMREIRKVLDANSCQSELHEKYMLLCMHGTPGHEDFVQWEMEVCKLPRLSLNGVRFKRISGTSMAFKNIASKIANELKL
Sequence of Calcium/calmodulin-dependent protein kinase type II subunit gamma (Homo sapiens) (Q13555 whole entry): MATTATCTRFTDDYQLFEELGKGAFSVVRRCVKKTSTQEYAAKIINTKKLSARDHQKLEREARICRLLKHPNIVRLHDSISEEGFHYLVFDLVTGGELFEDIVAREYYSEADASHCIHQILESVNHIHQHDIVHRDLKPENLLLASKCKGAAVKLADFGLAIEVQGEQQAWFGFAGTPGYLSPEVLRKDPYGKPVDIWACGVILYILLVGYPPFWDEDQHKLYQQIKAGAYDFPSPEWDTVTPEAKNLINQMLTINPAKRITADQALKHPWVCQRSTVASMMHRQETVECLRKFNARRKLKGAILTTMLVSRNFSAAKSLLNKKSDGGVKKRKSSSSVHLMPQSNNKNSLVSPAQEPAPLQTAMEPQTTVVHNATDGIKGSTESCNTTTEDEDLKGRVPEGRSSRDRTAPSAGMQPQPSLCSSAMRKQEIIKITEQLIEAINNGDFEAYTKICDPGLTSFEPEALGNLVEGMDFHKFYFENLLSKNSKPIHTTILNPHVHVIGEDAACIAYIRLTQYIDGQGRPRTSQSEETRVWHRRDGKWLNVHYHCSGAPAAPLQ
Sequence of Ephrin type-A receptor 4 (Homo sapiens) (P54764 whole entry): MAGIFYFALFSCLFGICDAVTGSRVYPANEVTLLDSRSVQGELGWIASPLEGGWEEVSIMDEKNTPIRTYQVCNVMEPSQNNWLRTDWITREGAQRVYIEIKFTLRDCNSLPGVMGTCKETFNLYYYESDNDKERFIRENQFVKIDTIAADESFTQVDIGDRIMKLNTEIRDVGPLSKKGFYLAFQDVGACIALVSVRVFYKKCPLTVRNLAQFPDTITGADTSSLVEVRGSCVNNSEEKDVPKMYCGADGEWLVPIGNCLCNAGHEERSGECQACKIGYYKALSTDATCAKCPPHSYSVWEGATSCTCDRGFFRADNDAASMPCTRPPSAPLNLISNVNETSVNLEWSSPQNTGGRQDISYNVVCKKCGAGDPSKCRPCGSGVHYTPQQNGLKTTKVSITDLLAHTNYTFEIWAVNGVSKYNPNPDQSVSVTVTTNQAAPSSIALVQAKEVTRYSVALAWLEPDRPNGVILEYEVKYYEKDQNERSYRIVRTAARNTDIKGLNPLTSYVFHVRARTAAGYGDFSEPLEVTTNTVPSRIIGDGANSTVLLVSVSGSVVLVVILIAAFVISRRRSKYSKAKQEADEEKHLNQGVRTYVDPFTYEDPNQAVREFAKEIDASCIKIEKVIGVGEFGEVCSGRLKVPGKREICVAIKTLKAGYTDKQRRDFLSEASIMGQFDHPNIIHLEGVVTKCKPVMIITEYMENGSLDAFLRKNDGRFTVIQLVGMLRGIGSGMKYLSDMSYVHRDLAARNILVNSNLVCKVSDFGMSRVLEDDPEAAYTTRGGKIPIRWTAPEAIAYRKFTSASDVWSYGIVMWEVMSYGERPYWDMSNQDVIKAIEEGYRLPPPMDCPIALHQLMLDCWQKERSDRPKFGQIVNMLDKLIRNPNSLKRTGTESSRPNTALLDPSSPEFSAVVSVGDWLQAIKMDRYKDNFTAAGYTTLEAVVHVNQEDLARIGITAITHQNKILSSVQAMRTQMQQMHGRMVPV
Sequence of Serine/threonine-protein kinase Nek6 (Homo sapiens) (Q9HC98 whole entry): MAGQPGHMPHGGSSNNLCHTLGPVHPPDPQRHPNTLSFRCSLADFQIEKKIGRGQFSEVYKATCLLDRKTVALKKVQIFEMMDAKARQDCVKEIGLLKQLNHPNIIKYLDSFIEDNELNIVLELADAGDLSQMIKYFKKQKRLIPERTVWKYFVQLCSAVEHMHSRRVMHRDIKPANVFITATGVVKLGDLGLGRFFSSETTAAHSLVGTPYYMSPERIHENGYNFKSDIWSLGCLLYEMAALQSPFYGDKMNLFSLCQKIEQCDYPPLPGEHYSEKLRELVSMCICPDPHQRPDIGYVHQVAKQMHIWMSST

Structure (SMILES)	inhibition [1] [%]	inhibition [2] [%]	IC50 [3] [nM]	inhibition [4] [%]	inhibition [5] [%]	inhibition [6] [%]	inhibition [7] [%]	inhibition [8] [%]	inhibition [9] [%]	inhibition [10] [%]	inhibition [11] [%]	inhibition [12] [%]	inhibition [13] [%]	inhibition [14] [%]	inhibition [15] [%]	inhibition [16] [%]
O[C@H]1CC[C@H](Nc2nccc(-n3nnc4ccccc43)n2)CC1	76	< 50	790	< 50	97	< 50	< 50	73	69	< 50	< 50	86	< 50	< 50	< 50	83
N[C@H]1CC[C@H](Nc2nccc(-n3nnc4ccccc43)n2)CC1	90	< 50	540	< 50	100	< 50	< 50	< 50	< 50	< 50	< 50	99	78	< 50	< 50	100
O=C([C@H]1CC[C@H](Nc2nccc(-n3nnc4ccccc43)n2)CC1)N1CCOCC1	< 50	< 50	1800	< 50	75	< 50	< 50	66	< 50	< 50	80	87	< 50	92	< 50	< 50
CS(=O)(=O)CCCOc1cccc2c1ccn2-c1ccnc(N[C@H]2CC[C@H](C(=O)N3CCC(O)CC3)CC2)n1			1100													
O[C@H]1CC[C@H](Nc2nccc(-n3ncc4ccccc43)n2)CC1	75	< 50	2700	< 50	< 50	< 50	< 50	< 50	80	< 50	< 50	81	< 50	< 50	< 50	< 50
O[C@H]1CC[C@H](Nc2nccc(-c3n[nH]c4ccccc34)n2)CC1	99	74	2300	96	92	< 50	< 50	77	88	91	92	99	88	< 50	< 50	90
O[C@H]1CC[C@H](Nc2nccc(-n3ccc4ccccc43)n2)CC1	< 50	< 50	2000	< 50	< 50	< 50	< 50	< 50	67	< 50	< 50	< 50	< 50	< 50	< 50	< 50
